Reference: ChEMBL document CHEMBL4177648, “Benzofuran-dihydropyridine hybrids: A new class of potential bone anabolic agents” (Bioorg Med Chem, 2017)
pEC50: −log10 of the molar value. The source made the active and inactive calls. No cut-off for these calls is given here.

Columns and labels:
[1] = tested on: Calvarial osteoblast; assay: Anabolic activity in rat calvarial osteoblasts assessed as induction of alkaline phosphatase activity at 1 uM after 48 hrs in presence of beta-glycerophosphate and ascorbic acid by p-nitrophenyl phosphate substrate based assay (reference value: 1 to 1.21); format: functional
[2] = tested on: Calvarial osteoblast; assay: Anabolic activity in rat calvarial osteoblasts assessed as induction of alkaline phosphatase activity at 100 pM after 48 hrs in presence of beta-glycerophosphate and ascorbic acid by p-nitrophenyl phosphate substrate based assay (reference value: 1 to 1.21); format: functional
[3] = tested on: Calvarial osteoblast; assay: Anabolic activity in rat calvarial osteoblasts assessed as induction of alkaline phosphatase activity after 48 hrs in presence of beta-glycerophosphate and ascorbic acid by p-nitrophenyl phosphate substrate based assay; format: functional, cell-based
[4] = tested on: Calvarial osteoblast; assay: Anabolic activity in rat calvarial osteoblasts assessed as induction of alkaline phosphatase activity at 100 uM after 48 hrs in presence of beta-glycerophosphate and ascorbic acid by p-nitrophenyl phosphate substrate based assay (reference value: 1 to 1.21); format: functional
[5] = tested on: Calvarial osteoblast; assay: Anabolic activity in rat calvarial osteoblasts assessed as induction of alkaline phosphatase activity at 10 nM after 48 hrs in presence of beta-glycerophosphate and ascorbic acid by p-nitrophenyl phosphate substrate based assay (reference value: 1 to 1.21); format: functional
[6] = tested on: Calvarial osteoblast; assay: Anabolic activity in rat calvarial osteoblasts assessed as induction of alkaline phosphatase activity at 1 pM after 48 hrs in presence of beta-glycerophosphate and ascorbic acid by p-nitrophenyl phosphate substrate based assay (reference value: 1 to 1.21); format: functional
[7] = tested on: Calvarial osteoblast; assay: Upregulation of Col1 mRNA levels in rat calvarial osteoblasts at 1 uM after 48 hrs by qRT-PCR analysis relative to control; format: functional
Method in brief: (§1)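 Rat pup calvarial osteoblasts were treated for 48 h with compound. Total RNA was extracted with TRIzol and checked by A260 and A260/A280. qRT-PCR used 45 cycles (94 °C, 62 °C, 72 °C steps) and was normalised to GAPDH. Fold change is over untreated cells; n=5, mean ± SEM.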

[8] = tested on: Calvarial osteoblast; assay: Upregulation of ALP mRNA levels in rat calvarial osteoblasts at 1 uM after 48 hrs by qRT-PCR analysis relative to control; format: functional; method in brief: as §1
[9] = tested on: Calvarial osteoblast; assay: Upregulation of Runx2 mRNA levels in rat calvarial osteoblasts at 1 uM after 48 hrs by qRT-PCR analysis relative to control; format: functional; method in brief: as §1
[10] = tested on: Calvarial osteoblast; assay: Upregulation of Bmp2 mRNA levels in rat calvarial osteoblasts at 1 uM after 48 hrs by qRT-PCR analysis relative to control; format: functional; method in brief: as §1
[11] = tested on: Calvarial osteoblast; assay: Induction of mineralization in rat calvarial osteoblasts at 1 uM after 21 days by Alizarin-red dye based assay; format: functional, cell-based
Method in brief: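 Rat pup calvarial osteoblasts were seeded at 1×10^4 cells/well in differentiation medium with compound. Medium was changed every other day for 21 days. Cells were fixed in 4% paraformaldehyde and stained with 40 mM Alizarin red (pH 4.5). Stain was extracted with 10% acetic acid, heated to 85 °C, and neutralised with NH4OH. Absorbance was read at 405 nm.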

[12] = tested on: Calvarial osteoblast; assay: Upregulation of Osx mRNA levels in rat calvarial osteoblasts at 1 uM after 48 hrs by qRT-PCR analysis relative to control; format: functional; method in brief: as §1

Row | Compound | OD [1] | OD [2] | pEC50 [3] | OD [4] | OD [5] | OD [6] | fold change (FC) [7] | fold change (FC) [8] | fold change (FC) [9] | fold change (FC) [10] | Activity [11] | fold change (FC) [12]
1 | CCC(C)c1cc(C=O)cc2cc(C(=O)c3ccc(OC)cc3)oc12 (centres undefined) | 1.21 | 1.49 | 8.00 | 0.58 | 1.59 | 1.35 |  |  |  |  |  | 
2 | CCC(C)c1cc(C2C(C(=O)OC)=C(C)NC3=C2C(=O)CC(C)(C)C3)cc2cc(C(=O)c3ccc(Cl)cc3)oc12 (centres undefined) | 0.23 | 0.85 |  | 0.23 | 0.86 | 1.08 |  |  |  |  |  | 
3 | CCOC(=O)C1=C(C)NC2=C(C(=O)CCC2)C1c1cc(CC)c2oc(C(=O)c3ccc(OC)cc3)cc2c1 (centres undefined) | 1.8 | 1.49 | 5.00 | 0.41 | 1.64 | 1.32 | 2 - 5.5 | 2 - 5.5 | 2 - 5.5 | 2 - 5.5 | Active | 2 - 5.5
4 | CCC(C)c1cc(C=O)cc2cc(C(=O)c3ccc(Cl)cc3)oc12 (centres undefined) | 0.77 | 0.78 |  | 0.26 | 0.96 | 0.98 |  |  |  |  |  | 
5 | CCc1cc(C2C(C(=O)OC)=C(C)NC3=C2C(=O)CC(C)(C)C3)cc2cc(C(=O)c3ccc(OC)cc3)oc12 (centres undefined) | 1.2 | 0.73 |  | 0.18 | 1.19 | 1.26 |  |  |  |  |  | 
6 | CCC(C)c1cc(C2C(C(=O)OC)=C(C)NC3=C2C(=O)CCC3)cc2cc(C(=O)c3ccc(C)cc3)oc12 (centres undefined) | 0.84 | 1.12 |  | 0.25 | 1.17 | 0.99 |  |  |  |  |  | 
7 | COc1ccc(C(=O)c2cc3cc(C=O)cc(C(C)(C)C)c3o2)cc1 | 1.26 | 1.5 |  | 0.59 | 1.7 | 1.33 |  |  |  |  |  | 
8 | COC(=O)C1=C(C)NC2=C(C(=O)CCC2)C1c1cc(C(C)(C)C)c2oc(C(=O)c3ccc(OC)cc3)cc2c1 (centres undefined) | 1.17 | 1.01 |  | 0.32 | 1.07 | 1.19 |  |  |  |  |  | 
9 | CCOC(=O)C1=C(C)NC2=C(C(=O)CCC2)C1c1cc(C(C)(C)C)c2oc(C(=O)c3ccc(OC)cc3)cc2c1 (centres undefined) | 1.77 | 1.14 |  | 0.29 | 1.17 | 1.14 |  |  |  |  |  | 
10 | CCC(C)c1cc(C2C(C(=O)OC)=C(C)NC3=C2C(=O)CCC3)cc2cc(C(=O)c3ccc(OC)cc3)oc12 (centres undefined) | 1.34 | 1.34 |  | 0.37 | 1.09 | 1.37 |  |  |  |  |  | 
11 | CCC(C)c1cc(C2C(C(=O)OC)=C(C)NC3=C2C(=O)CCC3)cc2cc(C(=O)c3ccc([N+](=O)[O-])cc3)oc12 (centres undefined) | 0.82 | 0.72 |  | 0.25 | 0.82 | 0.65 |  |  |  |  |  | 
12 | CCOC(=O)C1=C(C)NC2=C(C(=O)CC(C)(C)C2)C1c1cc(C(C)CC)c2oc(C(=O)c3ccc(OC)cc3)cc2c1 (centres undefined) | 1.13 | 0.82 |  | 0.51 | 1.3 | 1.08 |  |  |  |  |  | 
13 | CCOC(=O)C1=C(C)NC2=C(C(=O)CCC2)C1c1ccccc1 (centres undefined) | 1.44 | 1.25 |  | 0.74 | 1.43 | 1.26 |  |  |  |  |  | 
14 | CCOC(=O)C1=C(C)NC2=C(C(=O)CCC2)C1c1cc(C(C)CC)c2oc(C(=O)c3ccc(Cl)cc3)cc2c1 (centres undefined) | 0.79 | 1.02 |  | 0.31 | 1.04 | 0.9 |  |  |  |  |  | 
15 | CCC(C)c1cc(C=O)cc2cc(C(=O)c3ccc([N+](=O)[O-])cc3)oc12 (centres undefined) | 1.08 | 0.66 |  | 0.31 | 0.73 | 1.04 |  |  |  |  |  | 
16 | CCC(C)c1cc(C2C(C(=O)OC)=C(C)NC3=C2C(=O)CC(C)(C)C3)cc2cc(C(=O)c3ccc(OC)cc3)oc12 (centres undefined) | 1.26 | 0.64 |  | 0.29 | 1.14 | 0.97 |  |  |  |  |  | 
17 | CCOC(=O)C1=C(C)NC2=C(C(=O)CC(C)(C)C2)C1c1cc(C(C)(C)C)c2oc(C(=O)c3ccc(OC)cc3)cc2c1 (centres undefined) | 1.15 | 1.53 |  | 0.36 | 1.47 | 1.04 |  |  |  |  |  | 
18 | CCC(C)c1cc(C2C(C(=O)OC)=C(C)NC3=C2C(=O)CCC3)cc2cc(C(=O)c3ccc(Cl)cc3)oc12 (centres undefined) | 1.31 | 1.48 |  | 0.5 | 1.34 | 1.39 |  |  |  |  |  | 
19 | CCOC(=O)C1=C(C)NC2=C(C(=O)CCC2)C1c1cc(C(C)CC)c2oc(C(=O)c3ccc([N+](=O)[O-])cc3)cc2c1 (centres undefined) | 0.69 | 0.82 |  | 0.37 | 0.89 | 1.12 |  |  |  |  |  | 
20 | CCC(C)c1cc(C2C(C(=O)OC)=C(C)NC3=C2C(=O)CC(C)(C)C3)cc2cc(C(=O)c3ccc(C)cc3)oc12 (centres undefined) | 1.13 | 1.16 |  | 0.37 | 1.11 | 1.08 |  |  |  |  |  | 
21 | CCc1cc(C=O)cc2cc(C(=O)c3ccc(OC)cc3)oc12 | 1.03 | 1.11 |  | 0.29 | 1.24 | 1.09 |  |  |  |  |  | 
22 | CCC(C)c1cc(C=O)cc2cc(C(=O)c3ccc(C)cc3)oc12 (centres undefined) | 1.42 | 1.16 | 7.50 | 0.3 | 1.41 | 1.23 |  |  |  |  |  | 
23 | CCC(C)c1cc(C2C(C(=O)OC)=C(C)NC3=C2C(=O)CC(C)(C)C3)cc2cc(C(=O)c3ccc([N+](=O)[O-])cc3)oc12 (centres undefined) | 0.76 | 1.03 |  | 0.3 | 1.06 | 0.98 |  |  |  |  |  | 
24 | CCOC(=O)C1=C(C)NC2=C(C(=O)CC(C)(C)C2)C1c1cc(CC)c2oc(C(=O)c3ccc(OC)cc3)cc2c1 (centres undefined) | 1.72 | 1.45 |  | 0.5 | 1.65 | 1.24 |  |  |  |  |  | 
25 | CCOC(=O)C1=C(C)NC2=C(C(=O)CC(C)(C)C2)C1c1ccccc1 (centres undefined) | 1.23 | 1.41 |  | 0.58 | 1.41 | 1.03 |  |  |  |  |  | 
26 | COC(=O)C1=C(C)NC2=C(C(=O)CC(C)(C)C2)C1c1cc(C(C)(C)C)c2oc(C(=O)c3ccc(OC)cc3)cc2c1 (centres undefined) | 1.25 | 1.15 |  | 0.36 | 1.1 | 0.79 |  |  |  |  |  | 
